In paper PMC4577306 (Biochimica et biophysica acta, 2015):
No end group written: not given here.

Tests used:
[1] = molecular target: neurochondrin peptide I (human); assay: SPR
[2] = molecular target: neurochondrin peptide II (human); assay: SPR
human RIIα = human RIIα (Homo sapiens, UniProt P13861); assay: SPR kinetics of RIIα on immobilized neurochondrin peptides; assay type: binding; conditions: for kon: read-out: ka (apparent association rate constant)
How it was run: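 Human RIIα purified by cAMP affinity chromatography. Test peptides dissolved in DMSO, amine-coupled to CM5 chips after 10 min NHS/EDC activation to about 1 RU, then blocked with 1 M ethanolamine-HCl pH 8.5, at 5 μL/min and 25 °C. Activated/deactivated reference flow cell. Running buffer 100 mM Tris, 150 mM NaCl, 0.005% Tween 20, pH 7.4, 25 °C. Surfaces regenerated with SDS, 4 M guanidinium-HCl and 1 M NaCl buffer.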

Chain of human RIIα (P13861 whole entry): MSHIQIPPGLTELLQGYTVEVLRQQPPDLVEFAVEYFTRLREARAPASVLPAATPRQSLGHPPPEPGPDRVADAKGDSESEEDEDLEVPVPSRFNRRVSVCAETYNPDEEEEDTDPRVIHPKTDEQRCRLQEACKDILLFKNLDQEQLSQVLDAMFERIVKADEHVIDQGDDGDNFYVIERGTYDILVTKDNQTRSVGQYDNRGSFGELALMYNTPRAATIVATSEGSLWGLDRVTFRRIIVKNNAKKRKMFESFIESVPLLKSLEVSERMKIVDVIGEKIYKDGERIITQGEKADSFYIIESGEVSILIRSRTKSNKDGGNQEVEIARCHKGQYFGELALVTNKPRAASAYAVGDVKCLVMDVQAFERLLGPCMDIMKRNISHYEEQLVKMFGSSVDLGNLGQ

Row | Kd [1] [nM] | Kd [2] [nM] | Kd (human RIIα) [nM] | kon (human RIIα) [M⁻¹ s⁻¹] | Substance
1 | 9.3 | 9.6 |  |  | human RIIα subunit of cAMP-dependent protein kinase (PKA) (from UniProt P13861 1-404) (natural protein)
2 |  |  | 9.6 ± 4.8 | 110000 ± 5e+09 | KLSSWQRNPALKLAARLAHA-NH2 [peptide II]
3 |  |  | 9.3 ± 3.1 | 120000 ± 1e+09 | YAGDIDAKTRRRIFDAVGFTF-NH2 [peptide I]
